# Measured values: PubChem BioAssay
# The source made the active and inactive calls. Unless noted, how the calls were made is not given here.
# How the values were obtained:
# [1] = target: Pantothenate synthetase (Mycobacterium tuberculosis (strain ATCC 25618 / H37Rv)) (UniProt P9WIL5); test: Recombinant Mtb pantothenate synthetase (PanC) inhibitors, coupled enzyme, confirmatory (AID 375); conditions: coupled enzyme assay; at 10 µM, stronger effect = higher value;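 further: 0% = full reaction with vehicle and 100% = no enzyme background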
# Sequence of Pantothenate synthetase (Mycobacterium tuberculosis (strain ATCC 25618 / H37Rv)) (P9WIL5 whole entry, looked up): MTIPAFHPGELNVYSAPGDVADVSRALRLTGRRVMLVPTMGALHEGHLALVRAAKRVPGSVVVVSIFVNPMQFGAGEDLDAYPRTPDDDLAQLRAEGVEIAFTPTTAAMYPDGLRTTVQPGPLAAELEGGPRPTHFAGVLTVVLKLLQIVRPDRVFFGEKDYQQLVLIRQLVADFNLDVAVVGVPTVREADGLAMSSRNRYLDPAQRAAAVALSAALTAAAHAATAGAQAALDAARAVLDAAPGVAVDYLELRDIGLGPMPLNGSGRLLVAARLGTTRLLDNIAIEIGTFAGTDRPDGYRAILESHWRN
# [2] = HUVEC growth inhibition – cell-based, human, primary screen (AID 575;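 active means viability at or below 30% in both replicate assays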;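 further: 100% = median of untreated cell wells with 0.1% DMSO on each plate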); conditions: HUVEC proliferation, CellTiter-Glo luminescence, 72 h; at 10 µM; stronger effect = lower value
# How it was run: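 Timing: 72 h treatment at 37 °C; material: HUVEC primary cells; technique: CellTiter-Glo luminescence measuring cellular ATP; controls: vehicle and MePR control wells; measure: percent of median DMSO-control luminescence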
# [3] = growth inhibitors of H69AR lung tumor, primary screen, human, duplicate replicates (AID 580;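 active means viability at or under a set limit in both replicates, limit being median viability minus 3 SD, cut at about 48% in these data, passing the limit was not always enough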;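 further: 100% = mean luminescence of untreated wells and 0% = no signal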); conditions: H69AR lung tumor cells viability, ATP luminescence, 72 h; at 10 µM; stronger effect = lower value
# [4] = reversal of MRP1-mediated doxorubicin resistance, pilot screen, H69AR cells, doxorubicin co-treatment (AID 601;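 active means viability loss from added drug above about 55%, and viability with drug at most 40%, in both replicates, limit read from the data, passing the limit was not always enough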); conditions: CellTiter-Glo, 72 h, at 10 µM; for differential viability (reversal): stronger effect = higher value
# [5] = 384-well plate pilot, post-Golgi transport modulator project, inhibition of yeast transport mutant growth (AID 636; in the data active means inhibition above about 31%); conditions: absorbance 615 nm, about 18 h, stronger effect = higher value
# [6] = growth suppression of yeast trafficking mutant, preliminary HTS, modulators of trafficking downstream of Golgi apparatus project, 1536-format plate, OD 615 nm (AID 637; in the data active means inhibition above about 30%); conditions: yeast transport mutant growth, absorbance 615 nm, 18 h; stronger effect = higher value
# [7] = SK-BR-3 cell growth inhibitors, pilot screen, 24 h, human (AID 572;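 active means viability at or below 10% of carrier control in both of two separate runs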;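 further: compound exposure lasted between 18 and 24 h rather than exactly 24 h; 100% = carrier-treated control wells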); conditions: SK-BR-3 viability, CellTiter-Glo luminescence, at 10 µM, stronger effect = lower value
# [8] = H69AR cells + 2 uM doxorubicin, measured here: viability with 2 uM doxorubicin, stronger effect = lower value
# [9] = H69AR cells, compound alone cytotoxicity
SMILES,inhibition [1],viability [2],viability [3],differential viability (reversal) ([4]; H69AR cells + 2 uM doxorubicin),"viability [4, 8] [%]","viability [4, 9] [%]",inhibition [5],inhibition [6],viability [7]
CC1(C)CC(=O)C=C(NCCN2CCN(C(=O)Cc3ccc(Cl)cc3)CC2)C1,2% (inactive),109% (inactive),92.4% (inactive),-3.5% (inactive),95.9,92.4,-0.79% (inactive),-2.06% (inactive),–
CNCC(O)c1ccc(O)cc1 (centres undefined),0% (inactive),95.6% (inactive),102% (inactive),15.7% (inactive),85.9,102,-1.82% (inactive),8.83% (inactive),120% (inactive)
Cc1c2ccncc2c(C)c2c1[nH]c1ccccc12,0% (inactive),1.5% (active),–,0.18% (inactive),0.98,1.16,1.56% (inactive),3.33% (inactive),–
CC(NC(C)(C)C)C(=O)c1cccc(Cl)c1 (centres undefined),0% (inactive),74.8% (inactive),99.5% (inactive),4.02% (inactive),95.5,99.5,-1.17% (inactive),1.67% (inactive),87% (inactive)
Clc1ccc(COC(Cn2ccnc2)c2ccc(Cl)cc2Cl)cc1 (centres undefined),2% (inactive),73.4% (inactive),–,-9.47% (inactive),48,38.5,–,–,123% (inactive)
CCC(C(=O)N1CCC2(CC1)OCCO2)c1ccccc1 (centres undefined),0% (inactive),102% (inactive),93% (inactive),13.2% (inactive),79.8,93,-6.4% (inactive),1.43% (inactive),–
Cc1ccc2c(c1)[C@@H]1CN(C)CC[C@@H]1N2C(=O)Nc1cccc(C(F)(F)F)c1,9% (inactive),–,69.9% (inactive),-8.21% (inactive),78.1,69.9,1.45% (inactive),1.15% (inactive),–
